The values that follow come from ChEMBL document CHEMBL4251654, “Structure-based design of human immuno- and constitutive proteasomes inhibitors” (Eur J Med Chem, 2018).

Each structure is given as a SMILES string. Some results are limits rather than exact numbers.

The first data set has as its system MCF7. The data set can be described thus: Cytotoxicity against human MCF7 cells assessed as reduction in cell viability after 48 hrs by Hoechst 33342 staining based HCS assay. In kind it is functional. Conditions: Homo sapiens, MCF7, 48 h; read-out: EC50; call rule not given here.
`C[C@H](NC(=O)c1ccc(OCc2ccccc2)cc1)C(=O)N[C@@H](C[C@]1(O)C(=O)Nc2ccccc21)C(=O)NCc1ccccc1`: the EC50 (as a rule, the concentration at which the effect is half-maximal) is 21 µM.

For the next data set, the system named is NCI-H727. The experiment in a line: Cytotoxicity against human NCI-H727 cells assessed as reduction in cell viability after 48 hrs by Hoechst 33342 staining based HCS assay. The conditions noted are these: nci-h727. Format: functional. The method in brief:
(§1)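 Cells were grown at 37 °C, 5% CO2 in medium with 10% FBS, 1% penicillin-streptomycin, 2 mM glutamine: DMEM for HuH7, MDA-MB-231 and fibroblasts, EMEM for Caco2, McCoy's for HCT116, RPMI for PC3 and NCI-H727. 4000 cells/well were seeded and dosed 24 h later at 0.1-25 μM final, from DMSO stocks. After 48 h they were fixed in ethanol/acetic acid and Hoechst-stained nuclei were counted by imaging. Survival is relative to DMSO. EC50 came from dose-response curves.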
As for `C[C@H](NC(=O)c1ccc(OCc2ccccc2)cc1)C(=O)N[C@@H](C[C@]1(O)C(=O)Nc2ccccc21)C(=O)NCc1ccccc1`, the EC50 entry is on record as “Not Active”.

In a further data set the target is T1, Proteasome subunit beta type-8 (Homo sapiens) (UniProt P28062).
T1 sequence (whole entry): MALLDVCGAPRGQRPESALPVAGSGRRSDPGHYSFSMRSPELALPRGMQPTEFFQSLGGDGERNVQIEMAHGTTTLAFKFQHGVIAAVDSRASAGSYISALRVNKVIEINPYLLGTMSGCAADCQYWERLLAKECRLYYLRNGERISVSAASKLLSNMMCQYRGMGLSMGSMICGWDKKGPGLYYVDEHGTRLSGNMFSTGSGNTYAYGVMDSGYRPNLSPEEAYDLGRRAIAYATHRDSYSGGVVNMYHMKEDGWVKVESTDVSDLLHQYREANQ
The data set can be described thus: Inhibition of human 20S immunoproteasome beta-5 at 50 uM using Suc-LLVY-AMC as substrate incubated for 15 mins measured for 45 mins by fluorescence assay relative to control.
Details: not given
The method in brief: (§2)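 Human 20S cCP or iCP (0.3 nM) was exposed to compound (0.001-50 μM) for 15 min in pH 8 buffer of 20 mM Tris-HCl, 10% glycerol, 0.01% SDS, 2% DMSO. Suc-LLVY-AMC at 20 μM followed. Fluorescence (ex 360/em 460 nm) was read 45 min at 37 °C versus untreated enzyme.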
Take `C[C@H](NC(=O)c1ccc(OCc2ccccc2)cc1)C(=O)N[C@@H](C[C@]1(O)C(=O)Nc2ccccc21)C(=O)NCc1ccccc1`: the inhibition (commonly the relative decrease from the control value, in per cent) is more than 85%.

The target in the next data set is T2, Proteasome Macropain subunit MB1 (Homo sapiens, UniProt P28074).
T2 sequence (P28074 whole entry): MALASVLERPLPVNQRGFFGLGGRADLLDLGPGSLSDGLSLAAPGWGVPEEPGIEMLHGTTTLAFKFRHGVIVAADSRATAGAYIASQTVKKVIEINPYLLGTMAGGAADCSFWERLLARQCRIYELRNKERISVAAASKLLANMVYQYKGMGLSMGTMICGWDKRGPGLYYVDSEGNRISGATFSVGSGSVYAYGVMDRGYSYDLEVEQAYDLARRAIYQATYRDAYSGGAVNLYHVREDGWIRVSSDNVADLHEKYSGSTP
The experiment in a line: Inhibition of human 20S constitutive proteasome beta-5 using Suc-LLVY-AMC as substrate incubated for 15 mins measured for 45 mins by fluorescence assay.
Details: not given
The gist of the method: as §2
`C[C@H](NC(=O)c1ccc(OCc2ccccc2)cc1)C(=O)N[C@@H](C[C@]1(O)C(=O)Nc2ccccc21)C(=O)NCc1ccccc1`: half-maximal inhibition (IC50) was put at 0.113 µM.

Another data set deals with HCT-116. The experiment in a line: Cytotoxicity against human HCT116 cells assessed as reduction in cell viability after 48 hrs by Hoechst 33342 staining based HCS assay. In kind it is functional. The conditions noted are these: Homo sapiens, HCT-116, 48 h; read-out: EC50. The gist of the method:
as §1
For the compound `C[C@H](NC(=O)c1ccc(OCc2ccccc2)cc1)C(=O)N[C@@H](C[C@]1(O)C(=O)Nc2ccccc21)C(=O)NCc1ccccc1`, the EC50 was 10 µM.

In a further data set the target is T3, Proteasome subunit beta type-10 (Homo sapiens) (UniProt P40306).
T3 sequence (whole entry): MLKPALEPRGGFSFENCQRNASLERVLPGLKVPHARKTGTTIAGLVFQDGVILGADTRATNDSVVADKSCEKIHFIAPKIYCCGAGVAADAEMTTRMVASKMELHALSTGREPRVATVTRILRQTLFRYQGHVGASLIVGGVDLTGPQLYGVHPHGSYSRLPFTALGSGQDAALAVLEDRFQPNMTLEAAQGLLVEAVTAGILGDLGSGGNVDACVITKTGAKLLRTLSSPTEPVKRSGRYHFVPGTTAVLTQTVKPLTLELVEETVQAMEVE
The experiment in a line: Inhibition of human 20S immunoproteasome beta-2 at 50 uM using BocLRR-AMC as substrate incubated for 15 mins measured for 45 mins by fluorescence assay relative to control.
Details: not given
`C[C@H](NC(=O)c1ccc(OCc2ccccc2)cc1)C(=O)N[C@@H](C[C@]1(O)C(=O)Nc2ccccc21)C(=O)NCc1ccccc1` returned an inhibition of more than 85%.

The target of another data set is T4, Proteasome subunit beta type-10 (Homo sapiens, UniProt P40306).
T4 sequence (P40306 whole entry): T3 sequence (whole entry)
The data set can be described thus: Inhibition of human 20S immunoproteasome beta-2 using BocLRR-AMC as substrate incubated for 15 mins measured for 45 mins by fluorescence assay.
Details: not given
Consider `C[C@H](NC(=O)c1ccc(OCc2ccccc2)cc1)C(=O)N[C@@H](C[C@]1(O)C(=O)Nc2ccccc21)C(=O)NCc1ccccc1`, for which the midpoint of inhibition, the IC50, lay at 28.3 µM.

For another data set, the target named is T5, Proteasome subunit beta type-8 (Homo sapiens, UniProt P28062).
T5 sequence (P28062 whole entry): T1 sequence (whole entry)
The experiment in a line: Inhibition of human 20S immunoproteasome beta-5 using Suc-LLVY-AMC as substrate incubated for 15 mins measured for 45 mins by fluorescence assay.
Details: not given
The gist of the method: as §2
Regarding `C[C@H](NC(=O)c1ccc(OCc2ccccc2)cc1)C(=O)N[C@@H](C[C@]1(O)C(=O)Nc2ccccc21)C(=O)NCc1ccccc1`, the midpoint of inhibition, the IC50, lay at 0.17 µM.

For another data set, the system named is PC-3. The experiment in a line: Cytotoxicity against human PC3 cells assessed as reduction in cell viability after 48 hrs by Hoechst 33342 staining based HCS assay. The conditions noted are these: Homo sapiens, PC-3, 48 h; read-out: EC50. Format: functional. The gist of the method: as §1
For `C[C@H](NC(=O)c1ccc(OCc2ccccc2)cc1)C(=O)N[C@@H](C[C@]1(O)C(=O)Nc2ccccc21)C(=O)NCc1ccccc1`, the EC50 is 24 µM.

In a further data set the target is T6, Proteasome subunit beta type-9 (Homo sapiens, UniProt P28065).
T6 sequence (P28065 whole entry): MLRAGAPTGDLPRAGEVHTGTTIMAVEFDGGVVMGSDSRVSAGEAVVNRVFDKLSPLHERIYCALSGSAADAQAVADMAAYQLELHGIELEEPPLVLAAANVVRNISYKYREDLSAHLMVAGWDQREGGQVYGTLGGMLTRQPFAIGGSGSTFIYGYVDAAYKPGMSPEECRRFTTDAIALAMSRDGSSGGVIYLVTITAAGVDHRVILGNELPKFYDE
The experiment in a line: Inhibition of human 20S immunoproteasome beta-1 using Ac-PAL-AMC as substrate incubated for 15 mins measured for 45 mins by fluorescence assay.
Details: not given
The gist of the method:
(§3)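 Human 20S immunoproteasome (0.3 nM) was given 15 min with compound (0.001-50 μM) in pH 8 buffer of 20 mM Tris-HCl, 10% glycerol, 0.01% SDS, 2% DMSO. Ac-PAL-AMC at 50 μM was the substrate. Fluorescence (ex 360/em 460 nm) was followed 45 min at 37 °C relative to control.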
With `C[C@H](NC(=O)c1ccc(OCc2ccccc2)cc1)C(=O)N[C@@H](C[C@]1(O)C(=O)Nc2ccccc21)C(=O)NCc1ccccc1`, inhibition was half-maximal at 52 µM (IC50).

A further data set concerns the target T7, Proteasome Macropain subunit MB1 (Homo sapiens) (UniProt P28074).
T7 sequence (whole entry): T2 sequence (P28074 whole entry)
The data set can be described thus: Inhibition of human 20S constitutive proteasome beta-5 at 50 uM using Suc-LLVY-AMC as substrate incubated for 15 mins measured for 45 mins by fluorescence assay relative to control.
Details: not given
The method in brief: as §2
As to `C[C@H](NC(=O)c1ccc(OCc2ccccc2)cc1)C(=O)N[C@@H](C[C@]1(O)C(=O)Nc2ccccc21)C(=O)NCc1ccccc1`, the inhibition was more than 85%.

The next data set deals with T8, Proteasome subunit beta type-9 (Homo sapiens) (UniProt P28065).
T8 sequence (whole entry): T6 sequence (P28065 whole entry)
The experiment in a line: Inhibition of human 20S immunoproteasome beta-1 at 50 uM using Ac-PAL-AMC as substrate incubated for 15 mins measured for 45 mins by fluorescence assay relative to control.
Details: not given
The gist of the method:
as §3
For the compound `C[C@H](NC(=O)c1ccc(OCc2ccccc2)cc1)C(=O)N[C@@H](C[C@]1(O)C(=O)Nc2ccccc21)C(=O)NCc1ccccc1`, the inhibition was more than 85%.

A further data set relates to Huh-7. The data set can be described thus: Cytotoxicity against human HuH7 cells assessed as reduction in cell viability after 48 hrs by Hoechst 33342 staining based HCS assay. The conditions noted are these: huh-7. Format: functional. The method in brief:
as §1
For `C[C@H](NC(=O)c1ccc(OCc2ccccc2)cc1)C(=O)N[C@@H](C[C@]1(O)C(=O)Nc2ccccc21)C(=O)NCc1ccccc1`, the EC50 entry was “Not Active”.

For another data set, the target named is Proteasome Macropain subunit (Homo sapiens) (UniProt P49721). The experiment in a line: Inhibition of human 20S constitutive proteasome beta-2 at 50 uM using BocLRR-AMC as substrate incubated for 15 mins measured for 45 mins by fluorescence assay relative to control.
Sequence of Proteasome Macropain subunit (Homo sapiens) (P49721 whole entry): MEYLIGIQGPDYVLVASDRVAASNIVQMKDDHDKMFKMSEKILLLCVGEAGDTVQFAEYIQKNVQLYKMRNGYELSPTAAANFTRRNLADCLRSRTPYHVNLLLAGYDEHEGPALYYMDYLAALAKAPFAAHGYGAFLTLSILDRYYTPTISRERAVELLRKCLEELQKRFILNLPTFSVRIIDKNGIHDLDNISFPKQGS
Details: not given
The gist of the method: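 Purified human 20S proteasome (cCP or iCP), 0.3 nM, preincubated 15 min with compound (0.001-50 μM) in pH 8 buffer of 20 mM Tris-HCl, 10% glycerol, 0.005% Triton X-100, 2% DMSO. Then Boc-LRR-AMC at 50 μM was added. AMC fluorescence (ex 360/em 460 nm) was followed 45 min at 37 °C. Activity is relative to an untreated control.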
For `C[C@H](NC(=O)c1ccc(OCc2ccccc2)cc1)C(=O)N[C@@H](C[C@]1(O)C(=O)Nc2ccccc21)C(=O)NCc1ccccc1`, the inhibition is more than 85%.

In the next data set the test system is Fibroblast. The data set can be described thus: Cytotoxicity against human fibroblasts assessed as reduction in cell viability at 25 uM after 48 hrs by Hoechst 33342 staining based HCS assay.
Details: not given
Consider `C[C@H](NC(=O)c1ccc(OCc2ccccc2)cc1)C(=O)N[C@@H](C[C@]1(O)C(=O)Nc2ccccc21)C(=O)NCc1ccccc1`, for which the Activity result was “Non-Toxic”.

In a further data set the test system is MDA-MB-231. The experiment in a line: Cytotoxicity against human MDA-MB-231 cells assessed as reduction in cell viability after 48 hrs by Hoechst 33342 staining based HCS assay. Format: functional. Conditions: Homo sapiens, MDA-MB-231, 48 h; read-out: EC50. The method in brief:
as §1
`C[C@H](NC(=O)c1ccc(OCc2ccccc2)cc1)C(=O)N[C@@H](C[C@]1(O)C(=O)Nc2ccccc21)C(=O)NCc1ccccc1`: the EC50 is 23 µM.

The next data set concerns Caco-2. The experiment in a line: Cytotoxicity against human Caco2 cells assessed as reduction in cell viability after 48 hrs by Hoechst 33342 staining based HCS assay. In kind it is functional. Conditions: caco-2. The method in brief: as §1
In the case of `C[C@H](NC(=O)c1ccc(OCc2ccccc2)cc1)C(=O)N[C@@H](C[C@]1(O)C(=O)Nc2ccccc21)C(=O)NCc1ccccc1`, the EC50 entry is given as “Not Active”.

A further data set concerns the target T9, Proteasome component C5 (Homo sapiens) (UniProt P20618).
T9 sequence (whole entry): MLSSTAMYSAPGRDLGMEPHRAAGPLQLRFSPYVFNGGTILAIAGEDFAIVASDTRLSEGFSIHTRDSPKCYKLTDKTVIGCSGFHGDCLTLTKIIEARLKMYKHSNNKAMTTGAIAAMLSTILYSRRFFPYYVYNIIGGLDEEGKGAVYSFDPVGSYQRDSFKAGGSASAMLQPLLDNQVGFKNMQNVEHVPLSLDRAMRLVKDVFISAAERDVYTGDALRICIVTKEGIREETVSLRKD
The data set can be described thus: Inhibition of human 20S constitutive proteasome beta-1 at 50 uM using Z-LLE-betaNA as substrate incubated for 15 mins measured for 45 mins by fluorescence assay relative to control.
Details: not given
The gist of the method: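 Human 20S constitutive proteasome, 0.3 nM, was preincubated 15 min with compound (0.001-50 μM) in pH 8 Tris-HCl 20 mM, 10% glycerol, 0.01% SDS, 2% DMSO. Z-LLE-βNA at 50 μM was added. βNA fluorescence (ex 340/em 404 nm) was monitored 45 min at 37 °C against an untreated control.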
Compound `C[C@H](NC(=O)c1ccc(OCc2ccccc2)cc1)C(=O)N[C@@H](C[C@]1(O)C(=O)Nc2ccccc21)C(=O)NCc1ccccc1` registered an inhibition of more than 85%.
